# Experimental data published in ChEMBL document CHEMBL1165969, “Synthesis and cytotoxicity of novel indirubin-5-carboxamides” (Bioorg Med Chem, 2010).
# pIC50: −log10 of the molar value.
# Experiments:
# [1] = biological target: Mast/stem cell growth factor receptor Kit (Homo sapiens) (UniProt P10721); assay: Inhibition of KIT assessed as residual activity at 1 uM after 80 mins by microplate scintillation counting
# [2] = biological target: Tyrosine-protein kinase JAK2 (Homo sapiens) (UniProt O60674); assay: Inhibition of JAK2 assessed as residual activity at 10 uM after 80 mins by microplate scintillation counting
# Tyrosine-protein kinase JAK2 (Homo sapiens), sequence (O60674 whole entry): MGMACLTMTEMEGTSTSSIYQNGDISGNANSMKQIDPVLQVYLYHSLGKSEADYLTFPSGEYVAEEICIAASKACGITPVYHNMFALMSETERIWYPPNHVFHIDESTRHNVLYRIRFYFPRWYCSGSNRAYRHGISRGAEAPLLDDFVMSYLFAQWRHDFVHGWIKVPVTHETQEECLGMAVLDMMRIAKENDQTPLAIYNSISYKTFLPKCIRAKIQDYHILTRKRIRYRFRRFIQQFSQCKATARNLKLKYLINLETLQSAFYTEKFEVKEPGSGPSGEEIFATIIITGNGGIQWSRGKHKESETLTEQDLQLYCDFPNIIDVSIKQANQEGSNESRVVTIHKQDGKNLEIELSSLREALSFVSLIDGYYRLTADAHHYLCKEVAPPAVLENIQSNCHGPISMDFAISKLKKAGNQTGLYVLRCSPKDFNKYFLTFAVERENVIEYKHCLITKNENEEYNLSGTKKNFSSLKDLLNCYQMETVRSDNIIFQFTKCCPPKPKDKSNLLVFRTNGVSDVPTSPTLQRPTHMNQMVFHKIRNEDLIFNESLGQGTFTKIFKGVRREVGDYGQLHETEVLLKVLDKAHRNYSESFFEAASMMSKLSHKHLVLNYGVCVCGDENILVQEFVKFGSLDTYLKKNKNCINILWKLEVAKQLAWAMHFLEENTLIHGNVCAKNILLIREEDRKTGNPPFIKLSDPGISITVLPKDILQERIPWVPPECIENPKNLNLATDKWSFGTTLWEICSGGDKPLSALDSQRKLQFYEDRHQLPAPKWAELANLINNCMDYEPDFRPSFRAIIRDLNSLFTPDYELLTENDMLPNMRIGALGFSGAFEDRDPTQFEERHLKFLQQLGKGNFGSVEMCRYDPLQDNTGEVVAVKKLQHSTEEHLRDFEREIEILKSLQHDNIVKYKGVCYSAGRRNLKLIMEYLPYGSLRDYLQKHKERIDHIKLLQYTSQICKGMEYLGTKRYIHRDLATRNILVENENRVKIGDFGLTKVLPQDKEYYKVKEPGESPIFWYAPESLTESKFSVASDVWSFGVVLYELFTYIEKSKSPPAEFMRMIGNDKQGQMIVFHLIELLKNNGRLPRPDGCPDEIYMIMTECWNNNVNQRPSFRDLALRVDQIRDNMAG
# [3] = biological target: Serine/threonine-protein kinase Chk2 (Homo sapiens) (UniProt O96017); assay: Inhibition of CHK2 assessed as residual activity at 1 uM after 80 mins by microplate scintillation counting
# Serine/threonine-protein kinase Chk2 (Homo sapiens), sequence (O96017 whole entry): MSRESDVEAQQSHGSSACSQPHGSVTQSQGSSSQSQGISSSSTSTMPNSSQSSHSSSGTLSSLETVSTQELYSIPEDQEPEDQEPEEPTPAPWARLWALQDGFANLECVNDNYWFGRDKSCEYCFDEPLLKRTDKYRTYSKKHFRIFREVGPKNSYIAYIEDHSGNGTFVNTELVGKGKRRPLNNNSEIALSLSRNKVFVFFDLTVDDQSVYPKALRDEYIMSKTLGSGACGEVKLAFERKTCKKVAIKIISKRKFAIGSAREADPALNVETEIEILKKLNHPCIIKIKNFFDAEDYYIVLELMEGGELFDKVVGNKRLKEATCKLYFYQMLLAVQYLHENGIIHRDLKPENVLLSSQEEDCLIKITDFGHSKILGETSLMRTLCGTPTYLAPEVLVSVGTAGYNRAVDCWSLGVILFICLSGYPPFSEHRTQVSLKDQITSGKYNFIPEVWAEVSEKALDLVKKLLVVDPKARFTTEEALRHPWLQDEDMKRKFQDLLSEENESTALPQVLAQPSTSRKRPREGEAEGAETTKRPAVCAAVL
# [4] = biological target: Serine/threonine-protein kinase Chk2 (Homo sapiens) (UniProt O96017); assay: Inhibition of CHK2 assessed as residual activity at 10 uM after 80 mins by microplate scintillation counting
# [5] = biological target: Aurora kinase A (Homo sapiens) (UniProt O14965); assay: Inhibition of Aurora A assessed as residual activity at 10 uM after 80 mins by microplate scintillation counting
# [6] = biological target: Aurora kinase B (Homo sapiens) (UniProt Q96GD4); assay: Inhibition of Aurora B assessed as residual activity at 10 uM after 80 mins by microplate scintillation counting
# Aurora kinase B (Homo sapiens), sequence (Q96GD4 whole entry): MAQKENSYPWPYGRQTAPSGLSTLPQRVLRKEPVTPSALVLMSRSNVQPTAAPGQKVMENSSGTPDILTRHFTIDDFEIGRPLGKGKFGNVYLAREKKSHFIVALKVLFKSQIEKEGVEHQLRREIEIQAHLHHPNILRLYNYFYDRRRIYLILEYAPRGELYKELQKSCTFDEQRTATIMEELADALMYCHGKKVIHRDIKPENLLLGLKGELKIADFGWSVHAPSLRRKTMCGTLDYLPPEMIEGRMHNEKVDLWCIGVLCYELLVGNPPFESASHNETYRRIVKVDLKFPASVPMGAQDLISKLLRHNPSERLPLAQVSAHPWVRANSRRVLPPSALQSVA
# [7] = biological target: Ribosomal protein S6 kinase beta-1 (Homo sapiens) (UniProt P23443); assay: Inhibition of p70S6K1 assessed as residual activity at 10 uM after 80 mins by microplate scintillation counting
# Outline: (§1)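 Kinase profiling was outsourced to a contract laboratory as a panel of 30 protein kinases. Each compound was tested at two concentrations, and residual kinase activity was recorded.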
# [8] = biological target: Cyclin-dependent kinase 2/cyclin E1 (Homo sapiens) (UniProt P24864+P24941); assay: Inhibition of CDK2/Cyclin E assessed as residual activity at 10 uM after 80 mins by microplate scintillation counting; assay type: protein-complex assay
# [9] = biological target: Aurora kinase C (Homo sapiens) (UniProt Q9UQB9); assay: Inhibition of Aurora C assessed as residual activity at 1 uM after 80 mins by microplate scintillation counting
# Aurora kinase C (Homo sapiens), sequence (Q9UQB9 whole entry): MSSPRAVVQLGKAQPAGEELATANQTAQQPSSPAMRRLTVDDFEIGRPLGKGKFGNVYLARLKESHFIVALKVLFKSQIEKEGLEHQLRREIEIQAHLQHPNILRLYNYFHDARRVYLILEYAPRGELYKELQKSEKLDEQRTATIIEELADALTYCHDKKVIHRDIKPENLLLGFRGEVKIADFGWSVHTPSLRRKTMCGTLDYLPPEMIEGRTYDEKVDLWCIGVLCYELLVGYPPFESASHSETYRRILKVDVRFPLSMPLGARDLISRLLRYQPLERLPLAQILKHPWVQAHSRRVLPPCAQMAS
# [10] = biological target: Serine/threonine-protein kinase B-raf (Homo sapiens) (UniProt P15056); assay: Inhibition of B-Raf assessed as residual activity at 10 uM after 80 mins by microplate scintillation counting
# Serine/threonine-protein kinase B-raf (Homo sapiens), sequence (P15056 whole entry): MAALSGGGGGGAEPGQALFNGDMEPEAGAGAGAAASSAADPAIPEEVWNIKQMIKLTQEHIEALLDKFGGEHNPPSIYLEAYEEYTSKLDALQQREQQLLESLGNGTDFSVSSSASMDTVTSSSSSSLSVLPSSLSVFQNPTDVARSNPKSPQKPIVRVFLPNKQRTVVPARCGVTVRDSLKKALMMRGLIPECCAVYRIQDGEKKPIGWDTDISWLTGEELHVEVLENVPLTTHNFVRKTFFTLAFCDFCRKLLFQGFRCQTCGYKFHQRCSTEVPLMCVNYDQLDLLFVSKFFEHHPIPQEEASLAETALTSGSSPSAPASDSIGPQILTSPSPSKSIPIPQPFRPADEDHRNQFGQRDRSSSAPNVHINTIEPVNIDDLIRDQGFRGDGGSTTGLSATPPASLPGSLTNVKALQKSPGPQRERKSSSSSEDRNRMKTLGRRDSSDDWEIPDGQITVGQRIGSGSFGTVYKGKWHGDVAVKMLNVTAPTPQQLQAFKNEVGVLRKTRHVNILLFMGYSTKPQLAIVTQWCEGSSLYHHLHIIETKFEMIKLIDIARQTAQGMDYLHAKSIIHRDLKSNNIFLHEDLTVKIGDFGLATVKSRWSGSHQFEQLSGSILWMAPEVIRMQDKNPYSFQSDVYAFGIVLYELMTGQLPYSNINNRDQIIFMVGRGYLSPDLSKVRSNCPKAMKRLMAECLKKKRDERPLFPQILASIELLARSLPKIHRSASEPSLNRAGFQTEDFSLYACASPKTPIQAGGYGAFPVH
# [11] = biological target: Tyrosine-protein kinase Fgr (Homo sapiens) (UniProt P09769); assay: Inhibition of FGR assessed as residual activity at 1 uM after 80 mins by microplate scintillation counting
# [12] = biological target: Vascular endothelial growth factor receptor 3 (Homo sapiens) (UniProt P35916); assay: Inhibition of VEGFR3 assessed as residual activity at 10 uM after 80 mins by microplate scintillation counting; outline: as §1
# [13] = biological target: Aurora kinase B (Homo sapiens) (UniProt Q96GD4); assay: Inhibition of Aurora B assessed as residual activity at 1 uM after 80 mins by microplate scintillation counting
# [14] = biological target: Insulin-like growth factor 1 receptor (Homo sapiens) (UniProt P08069); assay: Inhibition of IGF1R assessed as residual activity at 10 uM after 80 mins by microplate scintillation counting
# [15] = biological target: RAF proto-oncogene serine/threonine-protein kinase (Homo sapiens) (UniProt P04049); assay: Inhibition of RAF1 assessed as residual activity at 1 uM after 80 mins by microplate scintillation counting; outline: as §1
# RAF proto-oncogene serine/threonine-protein kinase (Homo sapiens), sequence (P04049 whole entry): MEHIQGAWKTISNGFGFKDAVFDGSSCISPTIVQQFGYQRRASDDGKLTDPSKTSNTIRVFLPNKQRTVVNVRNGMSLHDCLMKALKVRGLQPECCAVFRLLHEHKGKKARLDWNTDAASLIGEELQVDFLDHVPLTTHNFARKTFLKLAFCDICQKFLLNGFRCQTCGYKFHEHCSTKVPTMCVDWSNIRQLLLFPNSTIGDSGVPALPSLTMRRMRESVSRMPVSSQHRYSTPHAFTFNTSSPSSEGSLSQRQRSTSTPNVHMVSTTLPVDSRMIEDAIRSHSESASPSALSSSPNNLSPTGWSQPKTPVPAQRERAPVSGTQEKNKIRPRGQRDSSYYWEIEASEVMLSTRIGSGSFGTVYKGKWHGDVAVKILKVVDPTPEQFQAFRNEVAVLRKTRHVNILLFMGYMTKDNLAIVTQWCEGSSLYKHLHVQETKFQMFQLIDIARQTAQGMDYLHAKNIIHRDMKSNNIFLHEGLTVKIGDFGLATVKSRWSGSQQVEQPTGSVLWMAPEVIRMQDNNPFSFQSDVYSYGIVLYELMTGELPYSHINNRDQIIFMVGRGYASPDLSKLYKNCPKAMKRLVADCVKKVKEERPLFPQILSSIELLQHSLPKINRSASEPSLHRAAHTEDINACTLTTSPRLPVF
# [16] = Antiproliferative activity against human LXFL 529L cells after 3 days by sulforhodamine B assay; assay type: functional, cell-based; conditions: Homo sapiens, LXFL 529L, 72 h
# Outline: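 Cells kept at 37 °C in humidified 5% CO2 in RPMI 1640 with 10% heat-inactivated FBS, penicillin (100 units/mL) and streptomycin, and checked for mycoplasma. Seeded, grown 24 h, then exposed to drug for 3 days in serum-containing medium. Fixed with 50% TCA solution for 1 h at 4 °C, stained with 0.4% SRB, dye eluted in 10 mM Tris pH 10.5, read at 570 nm. Growth expressed as % T/C; IC50 derived.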
# [17] = biological target: Cyclin-dependent kinase 2/cyclin A (Homo sapiens) (UniProt P24941+P20248+P78396); assay: Inhibition of CDK2/Cyclin A assessed as residual activity at 1 uM after 80 mins by microplate scintillation counting; assay type: protein-complex assay
# [18] = biological target: Serine/threonine-protein kinase Chk1 (Homo sapiens) (UniProt O14757); assay: Inhibition of CHK1 assessed as residual activity at 1 uM after 80 mins by microplate scintillation counting
# [19] = biological target: Tyrosine-protein kinase JAK2 (Homo sapiens) (UniProt O60674); assay: Inhibition of JAK2 assessed as residual activity at 1 uM after 80 mins by microplate scintillation counting
# [20] = biological target: Proto-oncogene tyrosine-protein kinase receptor Ret (Homo sapiens) (UniProt P07949); assay: Inhibition of RET assessed as residual activity at 10 uM after 80 mins by microplate scintillation counting; outline: as §1
# Proto-oncogene tyrosine-protein kinase receptor Ret (Homo sapiens), sequence (P07949 whole entry): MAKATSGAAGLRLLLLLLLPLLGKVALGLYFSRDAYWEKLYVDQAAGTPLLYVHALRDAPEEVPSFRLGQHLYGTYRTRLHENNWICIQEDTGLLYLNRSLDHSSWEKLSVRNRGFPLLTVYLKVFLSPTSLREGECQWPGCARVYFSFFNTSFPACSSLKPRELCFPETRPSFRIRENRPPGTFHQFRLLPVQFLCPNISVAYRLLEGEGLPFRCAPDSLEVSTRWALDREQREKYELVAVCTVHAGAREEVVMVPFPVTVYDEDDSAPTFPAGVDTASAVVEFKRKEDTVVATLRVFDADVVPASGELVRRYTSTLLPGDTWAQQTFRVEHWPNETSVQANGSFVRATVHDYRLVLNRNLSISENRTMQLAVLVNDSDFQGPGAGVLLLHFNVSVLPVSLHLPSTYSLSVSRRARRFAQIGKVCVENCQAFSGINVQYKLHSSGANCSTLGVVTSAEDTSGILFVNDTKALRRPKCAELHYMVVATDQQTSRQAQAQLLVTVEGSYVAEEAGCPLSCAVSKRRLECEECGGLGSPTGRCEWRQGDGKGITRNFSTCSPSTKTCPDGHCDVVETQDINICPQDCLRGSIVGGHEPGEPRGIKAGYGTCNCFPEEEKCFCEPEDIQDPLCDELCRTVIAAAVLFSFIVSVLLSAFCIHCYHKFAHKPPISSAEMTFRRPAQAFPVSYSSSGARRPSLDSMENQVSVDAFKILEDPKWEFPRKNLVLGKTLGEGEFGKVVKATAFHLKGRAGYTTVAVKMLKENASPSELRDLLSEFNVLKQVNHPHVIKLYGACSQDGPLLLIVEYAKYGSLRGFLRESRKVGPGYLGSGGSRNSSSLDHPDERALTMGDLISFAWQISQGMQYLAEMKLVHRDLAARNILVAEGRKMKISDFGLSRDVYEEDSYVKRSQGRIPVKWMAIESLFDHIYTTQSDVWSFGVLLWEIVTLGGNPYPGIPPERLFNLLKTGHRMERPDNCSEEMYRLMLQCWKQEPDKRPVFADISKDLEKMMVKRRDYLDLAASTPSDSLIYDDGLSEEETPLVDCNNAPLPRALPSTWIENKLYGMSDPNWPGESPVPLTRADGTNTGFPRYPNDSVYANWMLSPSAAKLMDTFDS
# [21] = biological target: Cyclin-dependent kinase 5/CDK5 activator 1 (Homo sapiens) (UniProt Q00535+Q15078); assay: Inhibition of CDK5/p35 assessed as residual activity at 1 uM after 80 mins by microplate scintillation counting; assay type: protein-complex assay
# [22] = biological target: Epidermal growth factor receptor (Homo sapiens) (UniProt P00533); assay: Inhibition of EGFR assessed as residual activity at 1 uM after 80 mins by microplate scintillation counting
# [23] = biological target: Serine/threonine-protein kinase B-raf (Homo sapiens) (UniProt P15056); assay: Inhibition of B-Raf assessed as residual activity at 1 uM after 80 mins by microplate scintillation counting
# [24] = biological target: Cyclin-dependent kinase 1/cyclin B1 (Homo sapiens) (UniProt P06493+P14635); assay: Inhibition of CDK1/Cyclin B1 assessed as residual activity at 10 uM after 80 mins by microplate scintillation counting; assay type: protein-complex assay
# [25] = biological target: Aurora kinase C (Homo sapiens) (UniProt Q9UQB9); assay: Inhibition of Aurora C assessed as residual activity at 10 uM after 80 mins by microplate scintillation counting
compound,measurement,setting,value
CN1CCN(c2ccc(NC(=O)c3ccc4c(c3)/C(=C3/Nc5ccccc5C3=O)C(=O)N4)cc2)CC1,Activity,[1],98%
same,Activity,[2],48%
same,Activity,[3],90%
same,Activity,[4],69%
same,Activity,[5],63%
same,Activity,[6],73%
same,Activity,[7],48%
same,Activity,[8],14%
same,Activity,[9],83%
same,Activity,[10],106%
same,Activity,[11],99%
same,Activity,[12],37%
same,Activity,[13],98%
same,Activity,[14],103%
same,Activity,[15],94%
same,pIC50,[16],6.27
same,Activity,[17],60%
same,Activity,[18],106%
same,Activity,[19],95%
same,Activity,[20],58%
same,Activity,[21],53%
same,Activity,[22],99%
same,Activity,[23],103%
same,Activity,[24],23%
same,Activity,[25],92%
